In ChEMBL document CHEMBL1135750, “Phenoxyphenyl sulfone N-formylhydroxylamines (retrohydroxamates) as potent, selective, orally bioavailable matrix metalloproteinase inhibitors” (J Med Chem, 2002):

What was measured:
[1] = AUC in monkey; type: ADME; parameters: concentration or dose not given beside the values; details: simiiformes, plasma
Interstitial collagenase = target: T1, Interstitial collagenase (Homo sapiens, UniProt P03956); assay: In vitro selective inhibition against matrix metalloprotease-1 (MMP-1) using a fluorimetric assay
T1 sequence (P03956 whole entry): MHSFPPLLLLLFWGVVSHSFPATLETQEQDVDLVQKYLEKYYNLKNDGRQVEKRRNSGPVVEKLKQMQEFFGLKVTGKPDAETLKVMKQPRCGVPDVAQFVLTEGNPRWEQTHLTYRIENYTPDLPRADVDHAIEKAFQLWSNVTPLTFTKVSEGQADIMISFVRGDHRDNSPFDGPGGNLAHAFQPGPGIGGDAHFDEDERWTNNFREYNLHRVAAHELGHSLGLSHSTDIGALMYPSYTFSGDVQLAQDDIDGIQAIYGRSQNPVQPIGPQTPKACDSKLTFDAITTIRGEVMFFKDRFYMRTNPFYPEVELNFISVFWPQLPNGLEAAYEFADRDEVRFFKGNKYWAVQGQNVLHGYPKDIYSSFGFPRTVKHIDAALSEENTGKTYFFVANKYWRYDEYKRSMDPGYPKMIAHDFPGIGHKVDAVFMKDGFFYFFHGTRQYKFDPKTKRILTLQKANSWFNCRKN

[2] = target: Matrix metalloproteinase-9 (Homo sapiens, UniProt P14780); assay: In vitro selective inhibition against Matrix metalloprotease-9 (MMP-9) using fluorimetric assay
[3] = target: 72 kDa type IV collagenase (Homo sapiens, UniProt P08253); assay: In vitro selective inhibition against matrix metalloprotease-2 (MMP-2) using fluorimetric assay
[4] = Half life measured as t1/2 in hours after iv administration in cynomolgus monkey; type: ADME, organism-based, Macaca fascicularis; details: in vivo
THP-1 = assay: Selective inhibition of the cellular TNF alpha release from LPS-stimulated THP-1 cells; type: functional, cell-based; details: Homo sapiens
Matrilysin = target: T2, Matrilysin (Homo sapiens, UniProt P09237); assay: Inhibition of Matrix metalloprotease-7 (MMP-7) in fluorimetric assay
T2 sequence (P09237 whole entry): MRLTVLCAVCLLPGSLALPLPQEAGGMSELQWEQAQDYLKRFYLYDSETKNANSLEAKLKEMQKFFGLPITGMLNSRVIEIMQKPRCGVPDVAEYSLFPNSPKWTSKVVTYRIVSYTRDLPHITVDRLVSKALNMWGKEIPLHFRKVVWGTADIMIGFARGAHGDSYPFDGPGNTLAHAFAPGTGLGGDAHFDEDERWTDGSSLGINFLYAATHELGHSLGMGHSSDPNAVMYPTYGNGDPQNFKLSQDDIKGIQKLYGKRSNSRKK

Neutrophil collagenase = Neutrophil collagenase (Homo sapiens, UniProt P22894); assay: Inhibition of Matrix metalloprotease-8 (MMP-8) in fluorimetric assay
[5] = Area under the curve (AUC) after 3 mg/kg peroral administration in cynomolgus monkey; type: ADME, organism-based, Macaca fascicularis; parameters: dose 3 mg/kg, route oral; details: in vivo, po
How it was run: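 Single oral dose of 3 mpk in cynomolgus monkeys, two animals per compound. Oral exposure is reported as AUC in μM·h.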

Chain of Matrix metalloproteinase-9 (P14780 whole entry): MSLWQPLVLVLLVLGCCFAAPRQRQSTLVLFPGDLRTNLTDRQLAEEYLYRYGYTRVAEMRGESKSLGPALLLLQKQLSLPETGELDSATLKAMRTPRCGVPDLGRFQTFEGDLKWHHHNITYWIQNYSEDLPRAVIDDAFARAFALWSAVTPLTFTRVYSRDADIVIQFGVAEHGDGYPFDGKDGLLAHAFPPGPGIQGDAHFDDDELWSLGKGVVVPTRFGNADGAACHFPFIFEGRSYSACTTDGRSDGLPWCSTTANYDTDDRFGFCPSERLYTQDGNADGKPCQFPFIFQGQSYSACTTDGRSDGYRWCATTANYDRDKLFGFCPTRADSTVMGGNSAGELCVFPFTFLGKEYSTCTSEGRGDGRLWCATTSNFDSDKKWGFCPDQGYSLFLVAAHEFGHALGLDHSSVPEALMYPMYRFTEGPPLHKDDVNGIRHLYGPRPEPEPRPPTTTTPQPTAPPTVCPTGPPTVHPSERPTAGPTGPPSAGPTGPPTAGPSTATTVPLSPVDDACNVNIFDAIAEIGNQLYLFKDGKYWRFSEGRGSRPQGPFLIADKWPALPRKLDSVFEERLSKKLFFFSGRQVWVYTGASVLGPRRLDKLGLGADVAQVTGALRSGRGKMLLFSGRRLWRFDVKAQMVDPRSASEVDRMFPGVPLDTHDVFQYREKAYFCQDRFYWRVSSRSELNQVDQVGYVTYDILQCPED
Chain of 72 kDa type IV collagenase (P08253 whole entry): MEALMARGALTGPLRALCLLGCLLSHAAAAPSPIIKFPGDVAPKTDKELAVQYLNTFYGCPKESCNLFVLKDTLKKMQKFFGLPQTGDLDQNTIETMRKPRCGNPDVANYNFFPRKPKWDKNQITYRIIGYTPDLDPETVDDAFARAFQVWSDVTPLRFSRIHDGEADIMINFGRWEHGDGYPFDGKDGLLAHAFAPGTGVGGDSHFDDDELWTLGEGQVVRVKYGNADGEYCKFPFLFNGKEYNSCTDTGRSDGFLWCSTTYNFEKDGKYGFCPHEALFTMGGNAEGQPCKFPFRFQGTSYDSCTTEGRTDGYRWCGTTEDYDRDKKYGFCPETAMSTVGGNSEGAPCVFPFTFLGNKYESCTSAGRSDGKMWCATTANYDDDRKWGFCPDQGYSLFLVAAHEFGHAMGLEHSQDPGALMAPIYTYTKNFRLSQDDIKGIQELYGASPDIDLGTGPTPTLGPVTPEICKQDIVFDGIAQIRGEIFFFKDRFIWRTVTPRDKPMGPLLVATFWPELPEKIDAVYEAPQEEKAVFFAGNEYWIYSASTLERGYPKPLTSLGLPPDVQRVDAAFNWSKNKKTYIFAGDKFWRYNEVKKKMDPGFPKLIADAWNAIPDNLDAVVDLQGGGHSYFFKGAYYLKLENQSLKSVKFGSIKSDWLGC
Chain of Neutrophil collagenase (P22894 whole entry): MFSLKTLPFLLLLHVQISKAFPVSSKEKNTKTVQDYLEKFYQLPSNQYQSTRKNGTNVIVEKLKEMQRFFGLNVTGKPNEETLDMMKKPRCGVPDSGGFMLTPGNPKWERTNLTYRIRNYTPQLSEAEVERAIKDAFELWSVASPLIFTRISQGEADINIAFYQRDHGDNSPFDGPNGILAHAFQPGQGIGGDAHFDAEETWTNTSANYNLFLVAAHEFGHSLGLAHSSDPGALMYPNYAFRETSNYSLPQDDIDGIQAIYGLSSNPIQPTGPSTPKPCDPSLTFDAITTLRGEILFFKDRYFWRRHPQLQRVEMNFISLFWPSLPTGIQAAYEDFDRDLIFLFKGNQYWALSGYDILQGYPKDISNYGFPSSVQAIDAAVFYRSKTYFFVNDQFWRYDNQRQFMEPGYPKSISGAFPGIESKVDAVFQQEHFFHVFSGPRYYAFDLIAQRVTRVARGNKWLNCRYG

| SMILES | AUC [1] [µM·h] | IC50 (Interstitial collagenase) [nM] | IC50 [2] [nM] | IC50 [3] [nM] | half-life [4] [h] | IC50 (THP-1) [nM] | IC50 (Matrilysin) [nM] | IC50 (Neutrophil collagenase) [nM] | AUC [5] [µM·h] |
| --- | --- | --- | --- | --- | --- | --- | --- | --- | --- |
| O=CN(O)C(CCc1ccc(C(=O)O)cc1)CS(=O)(=O)c1ccc(Oc2ccc(OC(F)(F)F)cc2)cc1 (configuration not stated) | 16 | > 50000 | 0.53 | 0.53 | – | – | – | – | – |
| O=CN(O)C(CCN1CCOCC1)CS(=O)(=O)c1ccc(Oc2ccc(OC(F)(F)F)cc2)cc1 (configuration not stated) | 10 | > 50000 | 1.7 | 0.57 | 1.4 | – | – | – | – |
| CC1(C)NC(=O)N(CC(CS(=O)(=O)c2ccc(Oc3ccc(Cl)cc3)cc2)N(O)C=O)C1=O (configuration not stated) | 17 | 90 | 0.96 | 0.32 | 5.6 | – | – | – | – |
| CC1(C)NC(=O)N(CC(CS(=O)(=O)c2ccc(-c3cccc(CC#N)c3)cc2)N(O)C=O)C1=O (configuration not stated) | – | 78 | 0.91 | 0.35 | 0.5 | – | – | – | – |
| O=CN(O)C(CCC(=O)N1CCOCC1)CS(=O)(=O)c1ccc(Oc2ccc(OC(F)(F)F)cc2)cc1 (configuration not stated) | – | > 50000 | 2 | 2.6 | 8.6 | – | – | – | – |
| CC1(C)OC[C@H]([C@@H](CS(=O)(=O)c2ccc(Oc3ccc(OC(F)(F)F)cc3)cc2)N(O)C=O)O1 (stereo in doubt; 19w) | – | > 50000 | 1.4 | 25 | – | – | – | – | – |
| CN(C)S(=O)(=O)CC(CS(=O)(=O)c1ccc(Oc2ccc(OC(F)(F)F)cc2)cc1)N(O)C=O (configuration not stated) | 4 | 6600 | 7.2 | 0.098 | – | – | – | – | – |
| CC1(C)NC(=O)N(CC(CS(=O)(=O)c2ccc(-c3ccc(OC(F)(F)F)cc3)cc2)N(O)C=O)C1=O (configuration not stated) | 5 | 82 | 0.34 | 0.86 | – | – | – | – | – |
| O=CN(O)C(COCCO)CS(=O)(=O)c1ccc(Oc2ccc(OC(F)(F)F)cc2)cc1 (configuration not stated) | – | > 50000 | 0.3 | 0.44 | – | – | – | – | – |
| CN1C(=O)N(CC(CS(=O)(=O)c2ccc(Oc3ccc(Cl)cc3)cc2)N(O)C=O)C(=O)C1(C)C (configuration not stated) | 13 | 280 | 1.4 | 0.72 | 11.7 | – | – | – | – |
| O=CN(O)C(CS(=O)(=O)c1ccc(Oc2ccc(OC(F)(F)F)cc2)cc1)c1ccc(C(F)(F)F)cc1 (configuration not stated) | – | > 50000 | 37 | 62 | – | – | – | – | – |
| CN1C(=O)N(CC(CS(=O)(=O)c2ccc(Oc3ccc(C#N)cc3)cc2)N(O)C=O)C(=O)C1(C)C (configuration not stated) | – | 2500 | 1.8 | 1.4 | – | – | – | – | – |
| CN(C)CC(CS(=O)(=O)c1ccc(Oc2ccc(OC(F)(F)F)cc2)cc1)N(O)C=O (configuration not stated) | 3 | 5200 | 0.9 | 1.3 | 2.2 | – | – | – | – |
| CN1C(=O)N(CC(CS(=O)(=O)c2ccc(Oc3ccc(OC(F)(F)F)cc3)cc2)N(O)C=O)C(=O)C1(C)C (configuration not stated) | 1 | > 50000 | – | 1.8 | 0.7 | – | – | – | – |
| CS(=O)(=O)N1CCC[C@H]1[C@@H](CS(=O)(=O)c1ccc(Oc2ccc(OC(F)(F)F)cc2)cc1)N(O)C=O | 24 | 8000 | 2 | 1.9 | – | – | – | – | – |
| COCC(CS(=O)(=O)c1ccc(Oc2ccc(OC(F)(F)F)cc2)cc1)N(O)C=O (configuration not stated) | – | > 50000 | 0.9 | 2.4 | – | – | – | – | – |
| O=CN(O)C(CO)CS(=O)(=O)c1ccc(Oc2ccc(OC(F)(F)F)cc2)cc1 (configuration not stated) | – | – | 0.26 | 0.35 | 1 | – | – | – | – |
| CNC(=O)[C@@H](NC(=O)[C@H](CC(C)C)[C@H](O)C(=O)NO)C(C)(C)C | – | – | – | – | – | 2100 | – | – | – |
| CC1(C)NC(=O)N(CC(CS(=O)(=O)c2ccc(Oc3ccc(C#N)cc3)cc2)N(O)C=O)C1=O (configuration not stated) | 1 | 990 | 3.9 | 0.93 | – | – | – | – | – |
| O=CN(O)C(CS(=O)(=O)c1ccc(Oc2ccc(OC(F)(F)F)cc2)cc1)C1CCCO1 (configuration not stated) | 26 | > 50000 | 0.32 | 0.61 | – | – | – | – | – |
| CN(CC(CS(=O)(=O)c1ccc(Oc2ccc(OC(F)(F)F)cc2)cc1)N(O)C=O)S(C)(=O)=O (configuration not stated) | – | 2000 | 1.7 | 12 | – | – | – | – | – |
| O=CN(O)C(CS(=O)(=O)c1ccc(Oc2ccc(OC(F)(F)F)cc2)cc1)C(CO)CO (configuration not stated) | 8 | > 50000 | 0.49 | 2.8 | 1.9 | – | – | – | – |

| SMILES | AUC [1] [µM·h] | IC50 (Interstitial collagenase) [nM] | IC50 [2] [nM] | IC50 [3] [nM] | half-life [4] [h] | IC50 (THP-1) [nM] | IC50 (Matrilysin) [nM] | IC50 (Neutrophil collagenase) [nM] | AUC [5] [µM·h] |
| --- | --- | --- | --- | --- | --- | --- | --- | --- | --- |
| C[C@@H]1OC(C)(C)OC1[C@@H](CS(=O)(=O)c1ccc(Oc2ccc(OC(F)(F)F)cc2)cc1)N(O)C=O (some centres not stated) | 21 | > 50000 | 1.1 | 1.9 | 19.5 | – | – | – | – |
| O=CN(O)C(CS(=O)(=O)c1ccc(Oc2ccc(OC(F)(F)F)cc2)cc1)c1ccccc1 (configuration not stated) | – | > 50000 | 4.1 | 7.4 | – | – | – | – | – |
| CC1(C)SCCN(S(=O)(=O)c2ccc(Oc3ccncc3)cc2)[C@H]1C(=O)NO [PRINOMASTAT] | – | – | – | – | – | 8600 | 72 | 0.54 | – |
| O=CN(O)C(CS(=O)(=O)c1ccc(Oc2ccc(OC(F)(F)F)cc2)cc1)CS(=O)(=O)N1CCOCC1 (configuration not stated) | 3 | 2500 | 0.86 | 0.39 | – | – | – | – | – |
| CCC1(CC)OCC([C@@H](CS(=O)(=O)c2ccc(Oc3ccc(OC(F)(F)F)cc3)cc2)N(O)C=O)O1 (some centres not stated) | 5 | 8300 | 1.1 | 20 | – | – | – | – | – |
| CC1(C)NC(=O)N(CC(CS(=O)(=O)c2ccc(-c3ccc(C(F)(F)F)cc3)cc2)N(O)C=O)C1=O (configuration not stated) | 4 | – | 10 | 0.45 | 3.4 | – | – | – | – |
| CS(=O)(=O)N1CCN(CCC(CS(=O)(=O)c2ccc(Oc3ccc(OC(F)(F)F)cc3)cc2)N(O)C=O)CC1 (configuration not stated) | 41 | > 50000 | 0.79 | 0.33 | – | – | – | – | – |
| O=CN(O)C(CS(=O)(=O)c1ccc(Oc2ccc(OC(F)(F)F)cc2)cc1)C1CCC2(CC1)OCCO2 (configuration not stated) | – | > 50000 | 2 | 0.42 | – | – | – | – | 28 |
| O=CN(O)C(CS(=O)(=O)c1ccc(Oc2ccc(OC(F)(F)F)cc2)cc1)c1ccccn1 (configuration not stated) | 1 | > 50000 | 2.2 | 1.7 | – | – | – | – | – |
| CC1(C)OCC(C[C@@H](CS(=O)(=O)c2ccc(Oc3ccc(OC(F)(F)F)cc3)cc2)N(O)C=O)O1 (some centres not stated) | 2 | > 50000 | 5.5 | 1.5 | – | – | – | – | – |
| CCCCOc1ccc(-c2ccc(S(=O)(=O)CC(CN3C(=O)NC(C)(C)C3=O)N(O)C=O)cc2)cc1 (configuration not stated) | – | 240 | 6.2 | 2.4 | – | – | – | – | – |
| CSc1ccc(-c2ccc(S(=O)(=O)CC(CN3C(=O)NC(C)(C)C3=O)N(O)C=O)cc2)cc1 (configuration not stated) | – | 2.9 | 1.1 | 0.67 | – | – | – | – | – |
| Cn1c(C(CS(=O)(=O)c2ccc(Oc3ccc(OC(F)(F)F)cc3)cc2)N(O)C=O)cc2ccccc21 (configuration not stated) | – | > 50000 | 12 | 9.5 | – | – | – | – | – |
| Cn1ccc(=O)n(CC(CS(=O)(=O)c2ccc(Oc3ccc(OC(F)(F)F)cc3)cc2)N(O)C=O)c1=O (configuration not stated) | 11 | 9900 | 1.4 | 0.91 | – | – | – | – | – |
| CC1(C)NC(=O)N(CC(CS(=O)(=O)c2ccc(-c3ccc(C#N)cc3)cc2)N(O)C=O)C1=O (configuration not stated) | – | 36 | 4.1 | 0.34 | 1.1 | – | – | – | – |
| CC1(C)NC(=O)N(CC(CS(=O)(=O)c2ccc(Oc3ccc(OC(F)(F)F)cc3)cc2)N(O)C=O)C1=O (configuration not stated) | 8 | 820 | 2 | 1.3 | – | – | – | – | – |
| O=CN(O)C(CS(=O)(=O)c1ccc(Oc2ccc(OC(F)(F)F)cc2)cc1)[C@H](O)CO (some centres not stated) | 3 | > 50000 | 0.092 | 0.36 | – | – | – | – | – |
| O=CN(O)C(CSc1cccs1)CS(=O)(=O)c1ccc(Oc2ccc(OC(F)(F)F)cc2)cc1 (configuration not stated) | – | 6700 | 9.7 | 3.6 | – | – | – | – | – |
| O=C(C[C@H](CSc1ccccc1)C(=O)O)c1ccc(-c2ccc(Cl)cc2)cc1 [TANOMASTAT] | – | > 5000 | 301 | 11 | – | – | – | – | – |
| CC1(C)OC[C@@H]([C@@H](CS(=O)(=O)c2ccc(Oc3ccc(OC(F)(F)F)cc3)cc2)N(O)C=O)O1 (stereo in doubt; 19v) | – | > 50000 | 2.3 | 6.3 | – | – | – | – | – |
| COC(=O)c1ccc(CCC(CS(=O)(=O)c2ccc(Oc3ccc(OC(F)(F)F)cc3)cc2)N(O)C=O)cc1 (configuration not stated) | – | > 50000 | 0.98 | 34 | – | – | – | – | – |
| CC1(C)OC[C@@H]([C@@H](CS(=O)(=O)c2ccc(Oc3ccc(OC(F)(F)F)cc3)cc2)N(O)C=O)O1 (stereo in doubt; 19x) | – | > 50000 | 480 | 260 | – | – | – | – | – |
